Assay [1] concerns Rhizopus arrhizus. Nature of the assay: Antifungal activity against Rhizopus oryzae ATCC 11145 by EUCAST method. The class given is functional. The essentials: (§1)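 Susceptibility testing by the EUCAST method; read-out is minimal inhibitory concentration (MIC). Amphotericin B used as reference antifungal.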
In assay [2] the test system is Aspergillus ochraceus. Nature of the assay: Antifungal activity against Aspergillus ochraceus ATCC 1009 by EUCAST method. The class given is functional. An outline of the steps: as §1
In assay [3] the test system is Botrytis cinerea. Nature of the assay: Antifungal activity against Botrytis cinerea B05.10 by EUCAST method. The assay is classed as functional. An outline of the steps: as §1
For assay [4], the target named is Collagenase (Homo sapiens) (UniProt P08253+P14780+P22894+P45452+P03956). Nature of the assay: Inhibition of collagenase (unknown origin) at 200 uM relative to control. The class given is protein assay.
Assay [5] addresses T1, Tyrosinase (Homo sapiens) (UniProt P14679).
T1 sequence (whole entry): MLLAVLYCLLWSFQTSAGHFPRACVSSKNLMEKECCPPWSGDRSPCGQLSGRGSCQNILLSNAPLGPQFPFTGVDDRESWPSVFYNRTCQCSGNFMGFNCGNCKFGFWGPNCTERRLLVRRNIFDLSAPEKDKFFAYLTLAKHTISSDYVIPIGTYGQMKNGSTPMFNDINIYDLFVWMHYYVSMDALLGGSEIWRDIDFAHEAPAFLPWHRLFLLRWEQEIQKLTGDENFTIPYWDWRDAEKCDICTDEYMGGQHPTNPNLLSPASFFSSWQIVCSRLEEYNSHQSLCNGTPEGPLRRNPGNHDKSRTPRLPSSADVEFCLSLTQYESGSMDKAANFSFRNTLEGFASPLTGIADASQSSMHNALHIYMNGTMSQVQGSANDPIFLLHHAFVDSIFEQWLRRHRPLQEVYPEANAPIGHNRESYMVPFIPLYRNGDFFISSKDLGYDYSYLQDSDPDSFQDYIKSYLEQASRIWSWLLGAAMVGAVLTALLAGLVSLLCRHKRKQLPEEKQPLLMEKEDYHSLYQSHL
Nature of the assay: Inhibition of tyrosinase (unknown origin) at 200 uM relative to control.

The test system of assay [6] is Bacillus spizizenii. Nature of the assay: Antibacterial activity against Bacillus subtilis ATCC 6633 by broth microdilution method. The class given is functional. An outline of the steps: (§2)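 Broth microdilution run to CLSI guidelines; read-out is minimal inhibitory concentration (MIC). Chloramphenicol used as reference antibacterial.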
In general terms: Broth dilution looks for growth in wells or tubes with falling amounts of substance.

The species named for assay [7] is Homo sapiens. Nature of the assay: Inhibition of elastase (unknown origin) at 200 uM relative to control.
The species named for assay [8] is Homo sapiens. Nature of the assay: Inhibition of hyaluronidase (unknown origin) at 200 uM relative to control.
The subject of assay [9] is Escherichia coli. Nature of the assay: Antibacterial activity against Escherichia coli ATCC 25922 by broth microdilution method. The class given is functional. An outline of the steps: as §2
Assay [10] is described as follows: Antioxidant activity assessed as DPPH radical scavenging activity at 200 uM. The assay is classed as functional.
Assay [11] has as its system Micrococcus luteus. Nature of the assay: Antibacterial activity against Micrococcus luteus ATCC 10240 by broth microdilution method. The class given is functional. The essentials: as §2

Drawing on ChEMBL document CHEMBL4480412, “Deleting a Chromatin Remodeling Gene Increases the Diversity of Secondary Metabolites Produced by Colletotrichum higginsianum” (2019), this text covers MIC and inhibition for seven molecules.

In brackets after ≈: the same amount, converted by molar mass. A value given as a limit tells only on which side of the number the result lay.

The term MIC denotes the smallest concentration in the dilution series that meets the test's criterion for growth inhibition. A high value points to a less susceptible organism. By inhibition is commonly meant the percentage by which the read-out fell short of the control.

For `C[C@@H]1[C@H](O)[C@@H](C)/C=C/C=C/C=C/C=C/C=C/C=C/C=C/[C@H](O[C@@H]2O[C@H](C)[C@@H](O)[C@H](N)[C@@H]2O)C[C@@H]2O[C@](O)(C[C@@H](O)C[C@@H](O)[C@H](O)CC[C@@H](O)C[C@@H](O)CC(=O)O[C@H]1C)C[C@H](O)[C@H]2C(=O)O` [AMPHOTERICIN B], the MIC in [1], in assay [2] and in assay [3] was 2 µM (≈ 1.85 µg/mL) each time.
Take `C=C1CC[C@@H]2[C@](C)(CC[C@H]3O[C@@H](C(C)(C)O)CC[C@@]23C)[C@@H]1Cc1c(O)c(C)c(C)oc1=O`: the inhibition in assay [4], in assay [5], in assay [7], in [8] and in [10] was < 20% in each case. Further, the MIC in [6], in assay [1], in [9], in assay [2], in [3] and in [11] was > 225 µM throughout.
For `CO[C@@H]1[C@@H](O)[C@H](O)[C@H](OC(=O)C2=CC[C@H](C(C)C)[C@H]3C=C(C)CC[C@@H]23)[C@H](OC)[C@H]1O`, the inhibition in [4], in assay [5], in assay [7], in [8] and in assay [10] was < 20% in each case. For the same molecule, the MIC in [6], in [1], in assay [9], in assay [2], in assay [3] and in assay [11] was > 225 µM in each case.
Consider `O=C(N[C@H](CO)[C@H](O)c1ccc([N+](=O)[O-])cc1)C(Cl)Cl` [CHLORAMPHENICOL], for which the MIC in assay [6], in assay [9] and in assay [11] was 10 µM (≈ 3.23 µg/mL) each time.
Regarding `CC(C)=CCc1c(O)cc(C)c(C=O)c1O`, the inhibition in assay [4], in [5], in [7], in assay [8] and in assay [10] was < 20% in each case. The MIC in assay [6], in [1], in assay [9], in assay [2], in assay [3] and in assay [11] was > 225 µM in each case.
In the case of `CC(C)=CCc1c(O)cc(C)c(C(=O)O)c1O`, the inhibition in assay [4], in assay [5], in [7], in [8] and in assay [10] was < 20% each time. For the same molecule, the MIC in assay [6], in [1], in [9], in assay [2], in [3] and in [11] was > 225 µM each time.
With `C=C1CC[C@@H]2[C@](C)(CC[C@H]3O[C@H](C(C)(C)O)CC[C@@]23C)[C@@H]1Cc1c(O)c(C)c(C)oc1=O`, the inhibition in [4], in assay [5], in assay [7], in [8] and in assay [10] was < 20% throughout. Besides, the minimum inhibitory concentration (MIC) in assay [6], in assay [1], in assay [9], in assay [2], in assay [3] and in [11] was > 225 µM throughout.
